From PMC9582641 (Molecular Biology of the Cell, 2022)
Where no end group is shown, it is not given here. [ ]: non-standard residue; d: D form. Lys(Me3) = C[N+](C)(C)CCCC[C@H](N)C(=O)O; pT = C[C@@H](OP(=O)(O)O)[C@H](N)C(=O)O; Lys(Me2) = CN(C)CCCC[C@H](N)C(=O)O; Lys(Me) = CNCCCC[C@H](N)C(=O)O

B1: histone H3 peptide H3T3phK4me3(1-12) (peptide, UniProt P68431 2-13, looked up)
peptide: AR[pT][Lys(Me3)]QTARKSTG
B2: histone H3 peptide H3K4me2(1-12) (peptide, UniProt P68431 2-13, looked up)
peptide: ART[Lys(Me2)]QTARKSTG
B3: histone H3 peptide H3T3phK4me1(1-12) (peptide, UniProt P68431 2-13, looked up)
peptide: AR[pT][Lys(Me)]QTARKSTG
B4: histone H3 peptide H3T3phK4ac(1-12) (peptide, UniProt P68431 2-13, looked up)
peptide: AR[pT]K(Ac)QTARKSTG
B5: histone H3 peptide H3K4me3(1-12) (peptide, UniProt P68431 2-13, looked up)
peptide: ART[Lys(Me3)]QTARKSTG
B6: histone H3 peptide H3K4me1(1-12) (peptide, UniProt P68431 2-13, looked up)
peptide: ART[Lys(Me)]QTARKSTG
B7: histone H3 peptide H3T3phK4me2(1-12) (peptide, UniProt P68431 2-13, looked up)
peptide: AR[pT][Lys(Me2)]QTARKSTG

Experiments:
[1] = target: hSurvivin (Homo sapiens, UniProt O15392); conditions: ITC, pH 7.2, 25°C; ref Niedzialkowska et al. (2012); cited from earlier work
[2] = test system: U2OS cells; format: cell-based; conditions: HDAC3 shRNA, immunofluorescence
[3] = test system: U2OS cells; assay: Histone H3K4ac immunoblot in U2OS cells after HAT inhibition or Tip60 depletion; format: cell-based; conditions: for H3K4ac level: U2OS cells, anti-H3K4ac immunoblot
In short: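 Asynchronous and nocodazole-arrested mitotic U2OS cells were treated with the Tip60 acetyltransferase inhibitor Nu9056 for 1 h. Separately, U2OS cells engineered for doxycycline-induced shRNA against Tip60 were depleted of Tip60. Histone H3 K4 acetylation was read by immunoblot with anti-H3K4ac antibody at 1:1000.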

[4] = test system: U2OS cells; assay: Aurora B at centromeres of interphase; format: cell-based; conditions: interphase (S/G2) cells, immunofluorescence, ACA mask
[5] = target: human Survivin (hSurvivin) (human, UniProt O15392 1-142); assay: ITC
Sequence of human Survivin (hSurvivin) (O15392 whole entry): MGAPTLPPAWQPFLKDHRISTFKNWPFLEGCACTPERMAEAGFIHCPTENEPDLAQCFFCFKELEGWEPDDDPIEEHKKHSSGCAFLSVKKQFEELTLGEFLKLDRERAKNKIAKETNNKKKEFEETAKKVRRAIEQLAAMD

Sequence of hSurvivin (O15392 whole entry): as above

Row | Molecule | dH [5] [kJ/mol] | stoichiometry N [5] | other results
1 | H3(1-12): first 12 amino acids of histone H3; values from Niedzialkowska et al. (2012) | – | – | –TΔS [1]: –4040 cal/mol
2 | shHDAC3: HDAC3 shRNA targeting sequence AGAAGTCCACTACCTGGTT (the letters are possibly those of the target site) | – | – | Aurora B at centromeres after HDAC3 depletion [2]: most of the Aurora B remains on noninner centromeric (chromosome arm) regions after HDAC3 depletion
3 | c1cc(SSc2ccns2)sn1 [Nu9056] | – | – | H3K4ac level [3]: resulted in decreased H3K4ac levels; H3K4ac level in mitotic cells ([3]; mitotic U2OS cells, nocodazole arrested, Nu9056 for 1 h, immunoblot): also sensitive to the Tip60 inhibitor; Aurora B localization at centromeres in interphase cells [4]: leads to Aurora B localization at centromeres in interphase (S/G2) cells
4 | H3T3ph(1-12): histone H3 residues 1-12 with T3 phosphorylation; values from Niedzialkowska et al. (2012) | – | – | –TΔS [1]: –2800 cal/mol
5 | Clc1ccc(-c2csc(NN=C3CCCC3)n2)cc1 [CTPH2] | – | – | H3K4ac level [3]: not GCN5 (CTPH2) or p300/CBP (Inhibitor VI) resulted in decreased H3K4ac levels
6 | B1 | -19.4 ± 0.377 | 1.21 ± 0.02 | –
7 | B2 | -10.9 ± 0.167 | 0.899 ± 0.01 | –
8 | B3 | -19.63 ± 0.109 | 1.03 ± 0.005 | –
9 | B4 | -30.5 ± 0.418 | 0.965 ± 0.009 | –
10 | B5 | -25.1 ± 2.93 | 0.83 ± 0.07 | –
11 | B6 | -11.2 ± 0.251 | 1.08 ± 0.012 | –
12 | B7 | -26.15 ± 0.251 | 0.873 ± 0.004 | –
